Several values for one entry are separate records, joined by “and”; a condition that tells them apart may be missing. Identical values can stand only once. Like-named read-outs stand apart in the source and are kept apart here. Values belong to the compound of their own block, whether it stands above or below them.
Legend:
Cyp3a1 = test: RT-qPCR mRNA expression in small intestine and liver; format: in vivo, rats; conditions: KET 75 mg/kg i.g. 7 days, vs control, P<0.001
Cyp3a2 = test: as above; format: in vivo, rats; conditions: KET 75 mg/kg i.g. 7 days, vs control, P<0.001
Mdr1 = test: RT-qPCR mRNA expression in small intestine and liver; format: in vivo, rats; conditions: VER 4 mg/kg i.g. 7 days, vs control, P<0.001
How it was run: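 Rats, 3 per group, dosed once daily for 7 days: phosphate buffer 5 ml/kg i.v., test compound 2.5/5/10 mg/kg i.v. in phosphate buffer, ketoconazole 75 mg/kg i.g. in olive oil, or verapamil 4 mg/kg i.g. in water. Olive oil 5 ml/kg gavaged 30 min after day-7 dose. Killed 24 h post-dose after overnight fast; liver and intestinal mucosa snap-frozen. qPCR: 40 cycles, 58°C annealing; 2−ΔΔCq.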

P-gp = test: Western blot protein expression in small intestine and liver; format: in vivo, rats; conditions: rat, in vivo
[1] = healthy volunteers, cited from earlier work

decrease in Cyp3a1 mRNA expression (Cyp3a1; liver): 78.64% | decrease in Cyp3a1 mRNA expression (Cyp3a1; small intestine): 78.27% | decrease in Cyp3a2 mRNA expression (Cyp3a2; liver): 87.39% | decrease in Cyp3a2 mRNA expression (Cyp3a2; small intestine): 70.09%
SMILES: CC(=O)N1CCN(c2ccc(OCC3COC(Cn4ccnc4)(c4ccc(Cl)cc4Cl)O3)cc2)CC1 (stereo not shown) [KET, ketoconazole, reference compound]

SMILES: COc1ccc(CCN(C)CCCC(C#N)(c2ccc(OC)c(OC)c2)C(C)C)cc1OC (stereo not shown) [VER, verapamil, reference compound]
decrease in Mdr1 mRNA expression (Mdr1; liver): 84.33% | decrease in Mdr1 mRNA expression (Mdr1; small intestine): 65.32% | decrease in P-gp protein expression (P-gp): 85.02% and 84.54%

SMILES: O=c1c(O)c(-c2ccc(O)c(O)c2)oc2cc(O)cc(O)c12 [quercetin]
increase in AUC of CsA ([1]; CsA 30 min following quercetin administration): 36% | increase in AUC of CsA ([1]; CsA 3 days following quercetin administration): 47% | increase in AUC of CsA ([1]; co-administration of quercetin (5 mg/kg) and CsA): 18%
